The source made the active and inactive calls. The rule behind the calls is not given here.

Consider nine compounds from ChEMBL document CHEMBL4007443, “Discovery of Potent Human Glutaminyl Cyclase Inhibitors as Anti-Alzheimer's Agents Based on Rational Design” (J Med Chem, 2017).

The subject of data set [1] is Mus musculus. As to the kind of experiment: Antialzheimer activity in human amyloid beta (3 to 40) induced acute ICR mouse Alzheimer's disease mouse model assessed as inhibition of amyloid beta (N3pE to 40) formation in brain at 10 mM, icv by sandwich ELISA. Type of data set: functional. Summed up:
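Acute model: male ICR mice, 5 weeks old (25 g, n = 4), anaesthetized and given 5 µg human Aβ3-40 in 5 µL PBS by stereotaxic injection into deep cortex/hippocampus (AP -2.0, ML 1.2, DV 1.0 mm from bregma). Inhibitor given by the same intracerebral route or i.p. Brain extracts taken next day; Aβ N3pE-40 quantified by sandwich ELISA. Percent inhibition is relative to vehicle; one-way ANOVA with Bonferroni.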
(In general: ELISA stands for enzyme-linked immunosorbent assay.)

Data set [2] in a line: Cytotoxicity against mouse HT22 cells assessed as cell viability at 10 uM after 18 hrs by MTT assay. Type of data set: cell-based, HT-22. As to conditions: read-out: Activity. In short, it runs like this: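 HT-22 mouse hippocampal cells grown in DMEM with 10% FBS at 37 °C, 5% CO2. Cells seeded at 5000/well the day before and exposed to compound at 10 µM for 18 h at 37 °C. MTT added for 3 h, formazan dissolved in DMSO, absorbance read at 570 nm. Viability expressed relative to vehicle control (100%).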

For data set [3], the species on record is Mus musculus. Particulars: ICR, 25 mg/kg.
The target of data set [4] is Glutaminyl-peptide cyclotransferase (Mus musculus, UniProt Q9CYK2). As to the kind of experiment: Inhibition of mouse glutaminyl cyclase assessed as reduction in conversion of H-Gln-AMC hydrobromide to pGlu-AMC preincubated with substrate for 10 mins followed by enzyme addition by pGAPase coupled fluorometry.
Chain of Glutaminyl-peptide cyclotransferase (Q9CYK2 whole entry): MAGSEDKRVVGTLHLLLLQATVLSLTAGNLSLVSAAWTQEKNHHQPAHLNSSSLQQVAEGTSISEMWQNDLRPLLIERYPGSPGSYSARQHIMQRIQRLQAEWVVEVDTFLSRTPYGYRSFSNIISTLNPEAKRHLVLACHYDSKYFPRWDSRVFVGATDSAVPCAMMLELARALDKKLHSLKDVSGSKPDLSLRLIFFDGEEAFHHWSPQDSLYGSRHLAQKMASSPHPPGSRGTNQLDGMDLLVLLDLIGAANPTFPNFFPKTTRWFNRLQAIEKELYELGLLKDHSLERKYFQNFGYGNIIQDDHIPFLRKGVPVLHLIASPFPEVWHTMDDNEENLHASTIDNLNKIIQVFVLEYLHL
The nature of data set [5]: Stability in mouse liver microsomes assessed as compound remaining after 30 mins. Type of data set: ADME, microsome. Particulars: read-out: Stability.
Data set [6] deals with Mus musculus. As to the kind of experiment: Cognition enhancement activity in 5XFAD Alzheimer's disease mouse model assessed as increase in duration of time spent in target quadrant administered intraperitoneally starting from 19 to 34 weeks of age by Morris water maze test. The class given is functional. In short, it runs like this:
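Male 5XFAD mice (n = 6 vehicle, n = 6 treated) received the compound i.p. from 19 weeks of age for 3 months, housed singly on a 12:12 h light cycle. Morris water maze: four hidden-platform training trials per day for 5 days, scoring escape latency. Probe trial 24 h later with the platform removed, scoring time in the target quadrant.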

The species entered for data set [7] is Mus musculus. As to the kind of experiment: animal or person. Particulars: ICR, ip, read-out: INH.
Data set [8] deals with Mus musculus. As to the kind of experiment: Toxicity in APP/PS1 transgenic Alzheimer's disease mouse model administered via icv for 3 weeks. Particulars: in vivo, icv_or_intrathecal, 504 h.

For the compound `COc1cc(NC(=S)NCCCn2cncc2C)ccc1OCCCCN1CCNCC1`, the “inhibition (INH)” value with Mus musculus [1] was 29.2%. Also, in data set [2], the viability at 18 h, 10 µM was 100%.
`COc1ccc(NC(=S)NCCCn2cncc2C)cc1OC`: in the data set with Mus musculus [1], the “inhibition (INH)” value was 41.6%. Besides, the viability at 18 h, 10 µM in data set [2] was determined as 100%. The inhibition entry in the data set filed under Mus musculus [3] is “inactive”. For the same compound, in data set [4], the IC50 (usually the concentration at which inhibition is half-maximal) came to 21.5 nM.
Take `COc1cc(NC(=S)NCCCn2cncc2C)ccc1OCCC1CCN(C)CC1`: the “inhibition (INH)” value in the data set on Mus musculus [1] is given as 18.7%. Besides, the viability at 18 h, 10 µM in data set [2] is 100%.
In the same order, the values of `COc1cc(NC(=S)NCCCn2cncc2C)ccc1OCCCCNc1ncccn1` are 27.3% and 100%.
As for `COc1cc(NC(=S)NCCCn2cncc2C)ccc1OCCc1ccnc(N)c1`, the “inhibition (INH)” value in the data set on Mus musculus [1] was 38%. Further, the viability at 18 h, 10 µM in data set [2] worked out at 100%.
Turning to `COc1cc(NC(=S)NCCCn2cncc2C)ccc1OCCCN`, the “inhibition (INH)” value in the data set with Mus musculus [1] was 64.6%. In addition, in data set [2], the viability at 18 h, 10 µM turned out to be 100%. Moreover, the inhibition result in the data set listed under Mus musculus [3] was “inactive”.
In the case of `COc1cc(NC(=S)NCCCn2cncc2C)ccc1OCCCCc1ccnc(N)c1`, the remaining at 0.5 h in data set [5] came to 50%. In addition, the result in the data set with Mus musculus [6] was Active. The inhibition in vivo at 25 mg/kg in the data set filed under Mus musculus [7] was 54.7%. Further, the “inhibition (INH)” value in the data set with Mus musculus [1] turned out to be 66.1%. Besides, in data set [2], the viability at 18 h, 10 µM stood at 100%. Moreover, the Activity entry in the data set with Mus musculus [8] is listed as “Non-Toxic”. Further, the IC50 in data set [4] was found to be 12.6 nM.
With `COc1cc(NC(=S)NCCCn2cncc2C)ccc1OCCCCN(C)C`, in the data set with Mus musculus [1], the “inhibition (INH)” value was found to be 35.7%. For the same compound, in data set [2], the viability at 18 h, 10 µM worked out at 100%.
As to `COc1cc(NC(=S)NCCCn2cncc2C)ccc1OCCN1CCNCC1`, the inhibition in vivo at 25 mg/kg in the data set listed under Mus musculus [7] stood at 3.6%. The “inhibition (INH)” value with Mus musculus [1] came out at 77.2%. In data set [2], the viability at 18 h, 10 µM turned out to be 100%.
